Laboratory results taken from ChEMBL document CHEMBL3244322, “5-O-Alkylated derivatives of 5-hydroxy-2'-deoxyuridine as potential antiviral agents. Anti-herpes activity of 5-propynyloxy-2'-deoxyuridine” (J Med Chem, 1978).
In brackets after ≈: the same amount, converted by molar mass. Activity calls are given as the source filed them. No cut-off for these calls is given here.

What was measured:
[1] = test system: Vesicular stomatitis virus; assay: Antiviral activity against Vesicular stomatitis virus infected in human skin fibroblasts primed with interferon and superinduced with cyclohexamide and actinomycin D assessed as inhibition of virus-induced cytopathogenicity; format: functional, organism-based
Human alphaherpesvirus 1 [2] = assay: Antiviral activity against Herpes simplex virus 1 KOS infected in primary rabbit kidney cells assessed as inhibition of virus-induced cytopathogenicity; format: functional; conditions: Human alphaherpesvirus 1, KOS
Human alphaherpesvirus 1 [3] = assay: Antiviral activity against Herpes simplex virus 1 KOS infected in human skin fibroblasts primed with interferon and superinduced with cyclohexamide and actinomycin D assessed as inhibition of virus-induced cytopathogenicity; format: functional; conditions: Human alphaherpesvirus 1, KOS
[4] = test system: Vesicular stomatitis virus; assay: Antiviral activity against Vesicular stomatitis virus infected in primary rabbit kidney cells assessed as inhibition of virus-induced cytopathogenicity; format: functional, organism-based
[5] = Cytotoxicity against mouse L cells assessed as suppression of replication; format: cell-based; conditions: l929
[6] = Cytotoxicity against mouse L cells assessed as suppression of replication at 10^-3 M; format: cell-based; conditions: l929, 1000 µM
[7] = Ratio of I50 for DNA synthesis in primary rabbit kidney cells by [3H]-dT incorporation assay to MIC50 for Herpes simplex virus 1 KOS
Summary of the method: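 DNA synthesis in uninfected PRK cells measured by [3H]-dT incorporation. The concentration giving 50% reduction is set against the concentration giving 50% reduction in herpes virus cytopathogenicity.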

Row | SMILES | inhibition [1] | MIC (Human alphaherpesvirus 1 [2]) [µM] | MIC (Human alphaherpesvirus 1 [3]) [µM] | inhibition [4] | Activity [5] | Activity [6] | Ratio [7]
1 | O=c1[nH]c(=O)n([C@H]2C[C@H](O)[C@@H](CO)O2)cc1OCc1ccccc1 | inactive | > 120 | > 450 | inactive | – | – | –
2 | O=c1[nH]c(=O)n([C@@H]2O[C@H](CO)[C@@H](O)[C@H]2O)cc1OCc1ccccc1 | inactive | > 600 | > 600 | inactive | – | – | –
3 | O=c1[nH]c(=O)n([C@H]2C[C@H](O)[C@@H](CO)O2)cc1I [IDOXURIDINE] | – | 1.4 (≈ 0.496 µg/mL) | 0.35 (≈ 0.124 µg/mL) | – | Toxic | – | –
4 | C#CCOc1cn([C@H]2C[C@H](O)[C@@H](CO)O2)c(=O)[nH]c1=O | inactive | 2.6 (≈ 0.734 µg/mL) | 3.5 (≈ 0.988 µg/mL) | inactive | – | Non-toxic | 150
5 | Cc1ccc(COc2cn([C@@H]3O[C@H](CO)[C@@H](O)[C@H]3O)c(=O)[nH]c2=O)cc1 | inactive | > 600 | > 600 | inactive | – | – | –
6 | O=C(O)COc1cn([C@H]2C[C@H](O)[C@@H](CO)O2)c(=O)[nH]c1=O | inactive | > 600 | – | inactive | – | – | –
7 | NC(=O)COc1cn([C@@H]2O[C@H](CO)[C@@H](O)[C@H]2O)c(=O)[nH]c1=O | inactive | > 600 | > 600 | inactive | – | – | –
8 | NC(=O)COc1cn([C@H]2C[C@H](O)[C@@H](CO)O2)c(=O)[nH]c1=O | inactive | 140 (≈ 42.2 µg/mL) | 260 (≈ 78.3 µg/mL) | inactive | – | – | –
9 | O=c1[nH]c(=O)n([C@@H]2O[C@H](CO)[C@@H](O)[C@H]2O)cc1OCc1ccc([N+](=O)[O-])cc1 | inactive | > 600 | > 600 | inactive | – | – | –
10 | Nc1ncnc2c1ncn2[C@@H]1O[C@H](CO)[C@@H](O)[C@@H]1O [VIDARABINE] | – | 14 (≈ 3.74 µg/mL) | 3.5 (≈ 0.935 µg/mL) | – | – | – | –
11 | O=c1[nH]c(=O)n([C@H]2C[C@H](O)[C@@H](CO)O2)cc1O | – | 16 (≈ 3.91 µg/mL) | 3.5 (≈ 0.855 µg/mL) | – | – | – | –
12 | C=CCOc1cn([C@H]2C[C@H](O)[C@@H](CO)O2)c(=O)[nH]c1=O | inactive | 14 (≈ 3.98 µg/mL) | 140 (≈ 39.8 µg/mL) | inactive | – | – | –
13 | C=CCOc1cn([C@@H]2O[C@H](CO)[C@@H](O)[C@H]2O)c(=O)[nH]c1=O | inactive | > 600 | > 600 | inactive | – | – | –
14 | O=c1[nH]c(=O)n([C@H]2C[C@H](O)[C@@H](CO)O2)cc1OCc1ccc([N+](=O)[O-])cc1 | inactive | > 260 | > 520 | inactive | – | – | –
